Assay outcomes: PubChem, several laboratories
bCat KO growth: beta-catenin-lacking colon tumor cell growth suppression; HCT116 beta-catenin knockout viability, CellTiter-Glo, 60 h; active compounds read low; viability, % at 10 µM; 140,000 compounds, 1.5% hits;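 active means viability at or under a set limit, the compound median less 4 SD, cut at about 6% in these data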;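 further: 0% = Hyamine 1622 control at 20 µM and 100% = untreated cell control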
PTEN del growth: PTEN-deleted cell growth suppression | 140,000 compounds, 1.2% hits | AID 827 | HCT116 PTEN-null viability, CellTiter-Glo, 60 h; active compounds read low | viability, % at 10 µM;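 active means viability at or below a set limit, 4 SD under the median of all tested compounds, cut at about 3.7% in these data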;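 further: PTEN knockout HCT116 line with beta catenin targeted HCT116 as companion control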
Lung fibro prol: blocks proliferation of human lung fibroblasts; LL 47 human lung fibroblast viability, ATP luminescence; active compounds read low; 85,000 compounds, 1.1% hits; viability, % at 10 µM; AID 719;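 active means viability at or below 50% in the single dose screen; inactive means viability above 50%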;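 further: compound exposure lasted 72 h before the ATP readout; 100% = median luminescence of untreated cell-only wells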
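Assay system: human lung fibroblast line LL 47, low passage. Input: 1,150 fibroblasts seeded per well. Times: overnight cell rest, 72 h compound treatment at 37 °C. Evaluation: % viability of median cell-only signal. Technique: luminescent ATP detection, CellTiter-Glo. Control set: cell-only wells, no compound.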
H69AR inhibit: blocks growth of human H69AR lung tumor cells; H69AR lung tumor viability, ATP luminescence, 72 h; active compounds read low; viability, % at 10 µM; 85,000 compounds, 6% hits; AID 598;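 active means viability at or below 40%; inactive means viability above 40%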;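 further: multidrug resistant small cell line overexpressing MRP-1 efflux transporter; 100% = mean luminescence of untreated control wells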
Cav32 inh: blocks human Cav3.2 T-type calcium channel; B-score at 10 µM; O95180; 100,000 compounds, 4% hits; AID 449739; Cav3.2-expressing cells, Fluo-4 calcium fluorescence FDSS; active compounds read low;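 active means single-dose well whose peak fluorescence ratio is a statistical outlier from its plate by either plate-standardised score or position-corrected B-score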
Target sequence (O95180 whole entry, looked up): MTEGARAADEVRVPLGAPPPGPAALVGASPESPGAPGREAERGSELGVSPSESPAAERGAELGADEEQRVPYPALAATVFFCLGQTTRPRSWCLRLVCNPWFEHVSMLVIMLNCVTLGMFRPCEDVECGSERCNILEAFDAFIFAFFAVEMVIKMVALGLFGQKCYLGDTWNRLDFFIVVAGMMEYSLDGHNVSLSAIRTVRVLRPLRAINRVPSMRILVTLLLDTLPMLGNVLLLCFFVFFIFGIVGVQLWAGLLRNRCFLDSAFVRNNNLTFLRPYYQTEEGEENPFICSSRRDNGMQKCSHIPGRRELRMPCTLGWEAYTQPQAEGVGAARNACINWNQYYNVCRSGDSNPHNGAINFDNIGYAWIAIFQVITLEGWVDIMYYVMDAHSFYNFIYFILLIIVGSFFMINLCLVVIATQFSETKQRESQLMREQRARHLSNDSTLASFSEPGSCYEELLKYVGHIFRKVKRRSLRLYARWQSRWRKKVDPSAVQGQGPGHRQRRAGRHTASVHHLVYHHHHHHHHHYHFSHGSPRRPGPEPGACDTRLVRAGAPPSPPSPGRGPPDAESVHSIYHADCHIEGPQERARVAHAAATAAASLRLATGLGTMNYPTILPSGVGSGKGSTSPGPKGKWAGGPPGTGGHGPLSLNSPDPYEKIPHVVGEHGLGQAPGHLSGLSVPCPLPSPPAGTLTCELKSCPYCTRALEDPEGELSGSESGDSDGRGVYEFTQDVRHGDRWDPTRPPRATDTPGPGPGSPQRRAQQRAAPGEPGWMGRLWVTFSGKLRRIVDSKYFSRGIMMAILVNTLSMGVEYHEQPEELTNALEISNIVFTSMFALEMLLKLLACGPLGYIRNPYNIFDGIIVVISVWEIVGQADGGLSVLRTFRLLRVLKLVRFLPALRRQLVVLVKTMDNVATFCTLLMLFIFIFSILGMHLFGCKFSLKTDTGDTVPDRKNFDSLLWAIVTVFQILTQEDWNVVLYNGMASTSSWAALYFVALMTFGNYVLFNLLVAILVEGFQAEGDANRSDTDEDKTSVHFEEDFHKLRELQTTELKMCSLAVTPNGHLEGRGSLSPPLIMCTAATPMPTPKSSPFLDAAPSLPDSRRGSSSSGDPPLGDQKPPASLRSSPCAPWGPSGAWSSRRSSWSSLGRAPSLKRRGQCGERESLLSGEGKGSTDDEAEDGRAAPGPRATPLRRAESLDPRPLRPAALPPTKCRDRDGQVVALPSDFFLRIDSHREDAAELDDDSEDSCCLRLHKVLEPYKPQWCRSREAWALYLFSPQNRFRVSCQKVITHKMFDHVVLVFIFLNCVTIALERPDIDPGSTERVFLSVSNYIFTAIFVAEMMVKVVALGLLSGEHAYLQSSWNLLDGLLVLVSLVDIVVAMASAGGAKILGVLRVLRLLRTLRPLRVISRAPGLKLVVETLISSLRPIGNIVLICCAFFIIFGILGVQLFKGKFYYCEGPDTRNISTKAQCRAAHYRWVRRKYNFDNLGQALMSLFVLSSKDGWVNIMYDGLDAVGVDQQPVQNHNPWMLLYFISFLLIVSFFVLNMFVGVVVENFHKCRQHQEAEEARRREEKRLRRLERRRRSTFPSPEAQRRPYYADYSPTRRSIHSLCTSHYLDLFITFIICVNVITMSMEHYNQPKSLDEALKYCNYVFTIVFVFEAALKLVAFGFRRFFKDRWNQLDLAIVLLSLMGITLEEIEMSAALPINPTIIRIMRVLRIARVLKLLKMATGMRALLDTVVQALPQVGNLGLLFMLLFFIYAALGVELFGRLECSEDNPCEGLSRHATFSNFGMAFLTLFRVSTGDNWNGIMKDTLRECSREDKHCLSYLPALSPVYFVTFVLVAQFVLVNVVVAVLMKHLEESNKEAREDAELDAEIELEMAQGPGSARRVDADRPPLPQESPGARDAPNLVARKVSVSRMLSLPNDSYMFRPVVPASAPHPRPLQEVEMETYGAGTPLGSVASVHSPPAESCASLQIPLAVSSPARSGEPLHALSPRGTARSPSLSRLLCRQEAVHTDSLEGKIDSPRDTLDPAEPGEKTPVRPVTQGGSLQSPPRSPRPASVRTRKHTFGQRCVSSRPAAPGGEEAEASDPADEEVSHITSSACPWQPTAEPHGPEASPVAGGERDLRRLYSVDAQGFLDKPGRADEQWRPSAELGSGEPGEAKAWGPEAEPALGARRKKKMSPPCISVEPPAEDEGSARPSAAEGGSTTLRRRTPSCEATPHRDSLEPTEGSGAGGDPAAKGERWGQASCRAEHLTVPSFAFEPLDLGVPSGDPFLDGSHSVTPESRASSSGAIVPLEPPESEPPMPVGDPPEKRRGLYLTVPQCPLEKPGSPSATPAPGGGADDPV
HUVEC inhibit: blocks proliferation of human endothelial cells; HUVEC proliferation, CellTiter-Glo luminescence, 72 h; active compounds read low; viability, % at 10 µM (by protocol); 86,000 compounds, 1.1% hits; AID 648;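 active means viability at or below 30%; inactive means viability above 30%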;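 further: 100% = median luminescence of DMSO-only cell control wells on each plate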
An asterisk follows results filed as active. This is a sample that favours compounds with a hit; in the whole collection about 7.1% have one here.

What do the screens show for `c1ccc(-c2nnc3sc(-c4csc5c4CCCC5)nn23)cc1`?
bCat KO growth: 62; PTEN del growth: 60; Lung fibro prol: 100; H69AR inhibit: 31*; Cav32 inh: -1.1; HUVEC inhibit: 76

Results for CC(C)c1ccc(/C=N/n2nnnc2Nc2ccccc2)cc1 ?
bCat KO growth: 93; PTEN del growth: 90; Lung fibro prol: 108; H69AR inhibit: 91; Cav32 inh: -0.017; HUVEC inhibit: 91

Results for O=C(NCc1cccnc1)c1ccc(COc2ccc3c(c2)CCC3)o1 ?
bCat KO growth: 75; PTEN del growth: 64; Lung fibro prol: 95; H69AR inhibit: 6.4*; Cav32 inh: -2.7; HUVEC inhibit: 81

Results for Cc1cc2cc(CN(C(=O)C3CC3)C3CCCC3)c3nnnn3c2cc1C ?
bCat KO growth: 98; PTEN del growth: 104; Lung fibro prol: 98; H69AR inhibit: 78; Cav32 inh: -4.9*; HUVEC inhibit: 93

How did CCOc1ccccc1NC(=O)CCSc1nc2n[nH]c(C)c2c(=N)n1-c1ccccc1Cl do in these assays?
bCat KO growth: 14; PTEN del growth: 15; Lung fibro prol: 56; H69AR inhibit: 6.5*; Cav32 inh: 0.29; HUVEC inhibit: 52

Results for Cc1ccc(-n2c(SCC(=O)Nc3nccs3)nc3c(c2=O)SCC3)cc1 ?
bCat KO growth: 92; PTEN del growth: 108; Lung fibro prol: 27*; H69AR inhibit: 67; HUVEC inhibit: 98

What do the screens show for `CCOC(=O)c1c(C)[nH]c(C=O)c1Cc1cccc(Cl)c1`?
bCat KO growth: 65; PTEN del growth: 60

Results for O=C(c1ccc(Oc2ccccc2)cc1)c1nc2c(n1O)CCCC2 ?
bCat KO growth: 96; PTEN del growth: 97; Lung fibro prol: 100; H69AR inhibit: 49; Cav32 inh: -1.7; HUVEC inhibit: 106

What do the screens show for `CCCCn1c(NC(=S)Nc2ccccc2)nc2ccccc21`?
bCat KO growth: 41; PTEN del growth: 30

Results for CCOCc1c(C(=O)OCC(=O)Nc2ccc(C)c(S(=O)(=O)N(C)C)c2)oc2ccccc12 ?
bCat KO growth: 84; PTEN del growth: 93

Results for O=S(=O)(NC1=NCCC1)c1cccc(NS(=O)(=O)c2ccc(OC(F)(F)F)cc2)c1 ?
bCat KO growth: 88; PTEN del growth: 96

How did COc1ccc(CCC(=O)Nc2ccc(-c3noc(-c4ccc(OC)c(OC)c4)n3)cc2)cc1 do in these assays?
bCat KO growth: 100; PTEN del growth: 109; Lung fibro prol: 98; H69AR inhibit: 78; Cav32 inh: 0.45; HUVEC inhibit: 94

How did CCc1cc(-c2n[nH]c(C)c2-c2nc3ccccc3n2C)c(O)c(CN2CCN(C)CC2)c1O do in these assays?
bCat KO growth: 82; PTEN del growth: 76; H69AR inhibit: 16*; Cav32 inh: -0.17; HUVEC inhibit: 79

What do the screens show for `COc1ccccc1/C=C1\S/C(=N/NC(=O)c2cccc(Br)c2)NC1=O`?
bCat KO growth: 61; PTEN del growth: 75; Cav32 inh: -4.2*

Results for N#CC1=C(N)Oc2cc(N)ccc2C1C1CC=CCC1 (centres undefined) ?
bCat KO growth: 22; PTEN del growth: 22; Lung fibro prol: 96; H69AR inhibit: 29*; Cav32 inh: -0.98; HUVEC inhibit: 61

Results for Nc1nc(-c2ccccc2)cc(N2CCCCC2)n1 ?
bCat KO growth: 12; PTEN del growth: 13; Lung fibro prol: 56; H69AR inhibit: 23*; Cav32 inh: -1.8; HUVEC inhibit: 57

How did Cc1cc(Nc2cccc(F)c2)nc(NCc2ccccc2)n1 do in these assays?
bCat KO growth: 2.9*; PTEN del growth: 1.4*

Results for Oc1c(Cl)cc(Cl)cc1Sc1cc(Cl)cc(Cl)c1O ?
bCat KO growth: 4.0*; PTEN del growth: 4; Lung fibro prol: 84; H69AR inhibit: 14*; HUVEC inhibit: 33

Results for CCOC(=O)N1CCN(C(=O)c2ccccc2-c2ccccc2)CC1 ?
bCat KO growth: 20; PTEN del growth: 24; Lung fibro prol: 68; H69AR inhibit: 19*; Cav32 inh: -0.033; HUVEC inhibit: 62

How did Cc1ccc(NC(=O)C(C)OC(=O)CCNS(=O)(=O)c2ccc(C)cc2)cc1 (centres undefined) do in these assays?
bCat KO growth: 99; PTEN del growth: 103

What do the screens show for `Cc1c(CC=C(Cl)Cl)c(=O)[nH]c2c(C)cccc12`?
bCat KO growth: 84; PTEN del growth: 85

How did O=C(COC(=O)c1cc(-c2ccccc2Cl)nc2ccccc12)Nc1ncc(C(F)(F)F)cc1Cl do in these assays?
bCat KO growth: 98; PTEN del growth: 95

Results for COCCCN(C(C)=O)c1nc(-c2ccc(OC)cc2)cs1 ?
bCat KO growth: 63; PTEN del growth: 63; Lung fibro prol: 72; H69AR inhibit: 15*; HUVEC inhibit: 63

Results for CCOC(=O)C1CCN(Cc2ccccc2C(F)(F)F)CC1 ?
bCat KO growth: 81; PTEN del growth: 106; Lung fibro prol: 98; H69AR inhibit: 100; Cav32 inh: -0.36; HUVEC inhibit: 90

Results for N#Cc1ccccc1OCC(=O)Nc1c(C(=O)C2CC2)oc2ccccc12 ?
bCat KO growth: 68; PTEN del growth: 77; Lung fibro prol: 84; H69AR inhibit: 7.6*; Cav32 inh: 0.47; HUVEC inhibit: 59

How did COc1ccc(CN=C(C)c2c(C(F)(F)F)[nH]n(-c3nc4ccccc4s3)c2=O)cc1 do in these assays?
bCat KO growth: 33; PTEN del growth: 38; Lung fibro prol: 101; H69AR inhibit: 13*; Cav32 inh: -0.093; HUVEC inhibit: 22*

Results for Fc1ccccc1NC(=S)N1CCN(Cc2ccccc2)CC1 ?
bCat KO growth: 92; PTEN del growth: 95

What do the screens show for `COc1ccc(C(c2nnnn2Cc2ccc(F)cc2)N2CCN(c3ccc(OC)cc3)CC2)cc1` (centres undefined)?
bCat KO growth: 85; PTEN del growth: 93; Lung fibro prol: 90; H69AR inhibit: 80; HUVEC inhibit: 99

What do the screens show for `CCCN1C(=O)C(Cc2nc3ccccc3c(=O)n2C)c2ccccc21` (centres undefined)?
bCat KO growth: 10; PTEN del growth: 14; Lung fibro prol: 103; H69AR inhibit: 33*; HUVEC inhibit: 94

Results for Cc1ccc(CNC(=O)C(=O)NCC2OCCN2C(=O)c2cccs2)cc1 (centres undefined) ?
bCat KO growth: 85; PTEN del growth: 86

What do the screens show for `COc1ccc(NS(=O)(=O)c2ccc(NS(=O)(=O)c3ccc(SC)cc3)cc2)c(OC)c1`?
bCat KO growth: 90; Lung fibro prol: 101; H69AR inhibit: 55; Cav32 inh: -4.9*; HUVEC inhibit: 85

How did O=c1c2cnn(-c3ccccc3Cl)c2ncn1Cc1cccnc1 do in these assays?
bCat KO growth: 97; PTEN del growth: 99; Lung fibro prol: 80; H69AR inhibit: 88; Cav32 inh: 0.31; HUVEC inhibit: 91
